Results from ChEMBL document CHEMBL1124866, “Synthesis and activity of NAcSerAspLysPro analogues on cellular interactions between T-cell and erythrocytes in rosette formation” (1990).
Active and inactive are the calls of the source. The rule behind the calls is not given here. Peptide text beside a SMILES is read from it.

Legend:
[1] = tested on: Jurkat; assay: Activity on rosetting of jurkat T-cells with SRBC at the concentration of 10e-5 M; Not significant; assay type: functional, cell-based; conditions: Homo sapiens
[2] = tested on: Jurkat; assay: (§1) Activity on rosetting of jurkat T-cells with SRBC at the concentration of 10e-5 M; assay type: functional, Homo sapiens
[3] = tested on: Jurkat; assay: Activity on rosetting of jurkat T-cells with SRBC at the concentration of 10e-4 M; Not significant; assay type: functional, cell-based; conditions: Homo sapiens
[4] = tested on: Jurkat; assay: Activity on rosetting of jurkat T-cells with SRBC at the concentration of 0 M; assay type: functional, Homo sapiens
[5] = tested on: Jurkat; assay: (§2) Activity on rosetting of jurkat T-cells with SRBC at the concentration of 10e-4 M; assay type: functional, Homo sapiens
[6] = tested on: Jurkat; assay: (§3) Activity on rosetting of jurkat T-cells with SRBC at the concentration of 10e-6 M; assay type: functional, Homo sapiens
[7] = tested on: Jurkat; assay: Activity on rosetting of jurkat T-cells with SRBC at the concentration of 10e-14 M; Not significant; assay type: functional, cell-based; conditions: Homo sapiens
[8] = tested on: Jurkat; assay: as §3; assay type: functional; conditions: Homo sapiens
[9] = tested on: Jurkat; assay: (§4) Activity on rosetting of jurkat T-cells with SRBC at the concentration of 10e-11 M; assay type: functional; conditions: Homo sapiens
[10] = tested on: Jurkat; assay: as §2; assay type: functional; conditions: Homo sapiens
[11] = tested on: Jurkat; assay: (§5) Activity on rosetting of jurkat T-cells with SRBC at the concentration of 10e-10 M; assay type: functional; conditions: Homo sapiens
[12] = tested on: Jurkat; assay: Activity on rosetting of jurkat T-cells with SRBC at the concentration of 10e-15 M; Not significant; assay type: functional, cell-based; conditions: Homo sapiens
[13] = tested on: Jurkat; assay: (§6) Activity on rosetting of jurkat T-cells with SRBC at the concentration of 10e-7 M; assay type: functional, Homo sapiens
[14] = tested on: Jurkat; assay: Activity on rosetting of jurkat T-cells with SRBC at the concentration of 10e-14 M; assay type: functional, Homo sapiens
[15] = tested on: Jurkat; assay: as §4; assay type: functional, Homo sapiens
[16] = tested on: Jurkat; assay: (§7) Activity on rosetting of jurkat T-cells with SRBC at the concentration of 10e-8 M; assay type: functional, Homo sapiens
[17] = tested on: Jurkat; assay: as §7; assay type: functional; conditions: Homo sapiens
[18] = tested on: Jurkat; assay: Activity on rosetting of jurkat T-cells with SRBC at the concentration of 10e-13 M; assay type: functional, Homo sapiens
[19] = tested on: Jurkat; assay: as §5; assay type: functional, Homo sapiens
[20] = tested on: Jurkat; assay: Activity on rosetting of jurkat T-cells with SRBC at the concentration of 10e-12 M; assay type: functional, Homo sapiens
[21] = tested on: Jurkat; assay: as §1; assay type: functional; conditions: Homo sapiens
[22] = tested on: Jurkat; assay: Activity on rosetting of jurkat T-cells with SRBC at the concentration of 10e-15 M; assay type: functional, Homo sapiens
[23] = tested on: Jurkat; assay: Activity on rosetting of jurkat T-cells with SRBC at the concentration of 10e-12 M; Not significant; assay type: functional, cell-based; conditions: Homo sapiens
[24] = tested on: Jurkat; assay: as §6; assay type: functional; conditions: Homo sapiens
[25] = tested on: Jurkat; assay: Activity on rosetting of jurkat T-cells with SRBC at the concentration of 10e-13 M; Not significant; assay type: functional, cell-based; conditions: Homo sapiens
[26] = tested on: Jurkat; assay: (§8) Activity on rosetting of jurkat T-cells with SRBC at the concentration of 10e-9 M; assay type: functional, Homo sapiens
[27] = tested on: Jurkat; assay: Activity on rosetting of jurkat T-cells with SRBC at the concentration of 10e-6 M; Not significant; assay type: functional, cell-based; conditions: Homo sapiens
[28] = tested on: Jurkat; assay: Activity on rosetting of jurkat T-cells with SRBC at the concentration of 10e-9 M; Not significant; assay type: functional, cell-based; conditions: Homo sapiens, at 0.001 µM
Procedure, shortened: (§9)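 Jurkat T lymphoma cells kept in RPMI 1640 with 10% heat-inactivated FCS, washed three times before use; SRBC washed three times. Jurkat cells (2 × 10^6 cells/mL, 2.10⁵ cells) preincubated with peptide in RPMI for 10 min at 4 °C. SRBC (2 × 10^8 cells/mL) added, centrifuged 5 min at 200g, held overnight at 4 °C. Rosettes (three erythrocytes per lymphocyte) counted blind by hemocytometer; three experiments in quadruplicate; % inhibition.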

[29] = tested on: Jurkat; assay: Activity on rosetting of jurkat T-cells with SRBC at the concentration of 10e-8 M; Not significant; assay type: functional, cell-based; conditions: Homo sapiens, at 0.01 µM; procedure, shortened: as §9
[30] = tested on: Jurkat; assay: Activity on rosetting of jurkat T-cells with SRBC at the concentration of 10e-7 M; Not significant; assay type: functional, cell-based; conditions: Homo sapiens, at 0.1 µM; procedure, shortened: as §9
[31] = tested on: Jurkat; assay: Activity on rosetting of jurkat T-cells with SRBC at the concentration of 10e-11 M; Not significant; assay type: functional, cell-based; conditions: Homo sapiens, at 10 pM; procedure, shortened: as §9
[32] = tested on: Jurkat; assay: Activity on rosetting of jurkat T-cells with SRBC at the concentration of 10e-10 M; Not significant; assay type: functional, cell-based; conditions: Homo sapiens, at 0.0001 µM; procedure, shortened: as §9
[33] = tested on: Jurkat; assay: (§10) Activity on rosetting of jurkat T-cells with SRBC at the concentration of 10e-3 M; assay type: functional, Homo sapiens
[34] = tested on: Jurkat; assay: as §8; assay type: functional; conditions: Homo sapiens
[35] = tested on: Jurkat; assay: as §10; assay type: functional; conditions: Homo sapiens

## NCCCC[C@H](NC(=O)[C@@H](N)CC(=O)O)C(=O)N1CCC[C@H]1C(=O)O (H-Asp-Lys-Pro-OH)
[1]
  inhibition: inactive
[2]
  No. of rosettes/100 Jurkat T cells: 57
[3]
  inhibition: inactive
[4]
  No. of rosettes/100 Jurkat T cells: 54
[5]
  No. of rosettes/100 Jurkat T cells: 55

## NCCCC[C@H](NC(=O)[C@H](CC(=O)O)NC(=O)[C@@H](N)CO)C(=O)N1CCC[C@H]1C(=O)O (H-SDKP-OH)
[6]
  No. of rosettes/100 Jurkat T cells: 50
[7]
  inhibition: inactive
[8]
  inhibition at 1 µM: 20%
[9]
  inhibition at 10 pM: 13%
[10]
  inhibition at 100 µM: 25%
[11]
  inhibition at 0.0001 µM: 13%
[12]
  inhibition: inactive
[13]
  No. of rosettes/100 Jurkat T cells: 54
[14]
  No. of rosettes/100 Jurkat T cells: 61
[15]
  No. of rosettes/100 Jurkat T cells: 55
[2]
  No. of rosettes/100 Jurkat T cells: 49
[16]
  No. of rosettes/100 Jurkat T cells: 56
[17]
  inhibition at 0.01 µM: 11%
[18]
  No. of rosettes/100 Jurkat T cells: 58
[19]
  No. of rosettes/100 Jurkat T cells: 55
[4]
  No. of rosettes/100 Jurkat T cells: 63
[20]
  No. of rosettes/100 Jurkat T cells: 59
[21]
  inhibition at 10 µM: 22%
[22]
  No. of rosettes/100 Jurkat T cells: 60
[23]
  inhibition: inactive
[5]
  No. of rosettes/100 Jurkat T cells: 47
[24]
  inhibition at 0.1 µM: 14%
[25]
  inhibition: inactive

## N[C@@H](CO)C(=O)N[C@@H](CC(=O)O)C(=O)O (H-Ser-Asp-OH)
[6]
  No. of rosettes/100 Jurkat T cells: 55
[10]
  inhibition at 100 µM: 31%
[26]
  No. of rosettes/100 Jurkat T cells: 64
[13]
  No. of rosettes/100 Jurkat T cells: 58
[1]
  inhibition: inactive
[27]
  inhibition: inactive
[2]
  No. of rosettes/100 Jurkat T cells: 55
[16]
  No. of rosettes/100 Jurkat T cells: 55
[4]
  No. of rosettes/100 Jurkat T cells: 51
[28]
  inhibition: inactive
[29]
  inhibition: inactive
[30]
  inhibition: inactive
[5]
  No. of rosettes/100 Jurkat T cells: 46

## CC(=O)N[C@@H](CO)C(=O)N[C@@H](CC(=O)O)C(=O)N[C@@H](CCCCN)C(=O)N1CCC[C@H]1C(=O)O (stereo in doubt; form 1)
[31]
  inhibition: inactive
[32]
  inhibition: inactive

## CC(=O)N[C@@H](CO)C(=O)N[C@@H](CC(=O)O)C(=O)N[C@@H](CCCCN)C(=O)N1CCC[C@H]1C(=O)O (stereo in doubt; form 1) [GORALATIDE]
[6]
  No. of rosettes/100 Jurkat T cells: 37
[33]
  No. of rosettes/100 Jurkat T cells: 32
[8]
  inhibition at 1 µM: 40%
[10]
  inhibition at 100 µM: 48%
[26]
  No. of rosettes/100 Jurkat T cells: 48
[13]
  No. of rosettes/100 Jurkat T cells: 40
[34]
  inhibition at 0.001 µM: 21%
[15]
  No. of rosettes/100 Jurkat T cells: 58
[2]
  No. of rosettes/100 Jurkat T cells: 32
[16]
  No. of rosettes/100 Jurkat T cells: 41
[17]
  inhibition at 0.01 µM: 34%
[19]
  No. of rosettes/100 Jurkat T cells: 63
[4]
  No. of rosettes/100 Jurkat T cells: 62
[21]
  inhibition at 10 µM: 48%
[35]
  inhibition at 1000 µM: 48%
[5]
  No. of rosettes/100 Jurkat T cells: 33
[24]
  inhibition at 0.1 µM: 35%

## CC(=O)N[C@@H](CO)C(=O)N[C@@H](CC(=O)O)C(=O)N[C@@H](CCCCN)C(=O)N1CCC[C@H]1C(=O)O (stereo in doubt; form 2)
[1]
  inhibition: inactive
[27]
  inhibition: inactive
[3]
  inhibition: inactive
[29]
  inhibition: inactive
[30]
  inhibition: inactive
[32]
  inhibition: inactive

## CC(=O)N[C@@H](CO)C(=O)N[C@@H](CC(=O)O)C(=O)N[C@@H](CCCCN)C(=O)N1CCC[C@H]1C(=O)O (stereo in doubt; form 2) [GORALATIDE]
[6]
  No. of rosettes/100 Jurkat T cells: 76
[13]
  No. of rosettes/100 Jurkat T cells: 83
[2]
  No. of rosettes/100 Jurkat T cells: 78
[16]
  No. of rosettes/100 Jurkat T cells: 83
[19]
  No. of rosettes/100 Jurkat T cells: 83
[4]
  No. of rosettes/100 Jurkat T cells: 82
[5]
  No. of rosettes/100 Jurkat T cells: 80
